In ChEMBL document CHEMBL1153633, “Synthesis and biological activity of alpha-galactosyl ceramide KRN7000 and galactosyl (alpha1-->2) galactosyl ceramide” (Bioorg Med Chem Lett, 2009):
The source made the active and inactive calls. No cut-off for these calls is given here.

Experiments:
Type in all cases: functional, cell-based
[1] = Activation of human BM2a.3 cells co-cultured with CD1d-expressing U937 cells assessed as IFN-gamma release after 16 hrs by ELISA; details: U-937
Outline: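 Human iNKT clone BM2a.3 (2.5×10^4) co-cultured with 2.5×10^4 U937 cells and a range of lipid concentrations; cytokines in culture supernatants measured by ELISA after 16 h.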

RAW [2] = assay: Activation of mouse DN32 cells in co-cultured with CD1d-transfected RAW cells assessed as IL-2 release after 16 hrs by ELISA
Outline: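 Mouse iNKT hybridoma DN32 (5×10^4) co-cultured with 5×10^4 RAW cells, CD1d-transfected or untransfected, across a range of lipid concentrations; supernatant cytokines measured by ELISA at 16 h.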

DN32 = assay: Activation of mouse DN32 cells in co-cultured with plate bound antigen presenting cell free CD1d-FC fusion protein assessed as IL-2 release after 16 hrs by ELISA
Outline: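 Plate-bound murine recombinant CD1d-Fc fusion protein loaded with lipid for 16 h, then washed; 5×10^4 iNKT hybridoma cells added per well, with no APC. Cytokines in culture supernatants measured by ELISA.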

RAW [3] = assay: Activation of mouse DN32 cells co-cultured with CD1d-transfected RAW cells assessed as IL-2 release at 100 ng/ml fixed and then pulsed for 3 hrs measured after 16 hrs by ELISA
Outline: (§1)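 CD1d-transfected RAW cells were handled in one of two orders. In one, they were pulsed with 100 ng/ml lipid for 3 h, washed, then fixed with glutaraldehyde. In the other, they were fixed first, then pulsed for 3 h. 10^5 APC were co-cultured with 10^5 iNKT hybridoma cells for 16 h, and supernatant cytokines were measured by ELISA.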

RAW [4] = assay: Activation of mouse DN32 cells co-cultured with CD1d-transfected RAW cells assessed as IL-2 release at 100 ng/ml pulsed for 3 hrs and then fixed measured after 16 hrs by ELISA; outline: as §1

CCCCCCCCCCCCCCCCCCCCCCCCCC(=O)N[C@@H](CO[C@H]1O[C@H](CO)[C@H](O)[C@H](O)[C@H]1O)[C@H](O)[C@H](O)CCCCCCCCCCCCCC
Activity [1]: Active | Activity (RAW [2]): Active | Activity (DN32): Active | Activity (RAW [3]): Active | Activity (RAW [4]): Active

CCCCCCCCCCCCCCCCCCCCCCCCCC(=O)N[C@@H](CO[C@H]1O[C@H](CO)[C@H](O)[C@H](O)[C@H]1O[C@H]1O[C@H](CO)[C@H](O)[C@H](O)[C@H]1O)[C@H](O)[C@H](O)CCCCCCCCCCCCCC
Activity [1]: Active | Activity (RAW [2]): Active | Activity (DN32): inactive | Activity (RAW [3]): inactive | Activity (RAW [4]): Active
